Each block holds one compound with its values, some of them ahead of it.
Experiments:
Trypanosoma cruzi [1] = assay: Antitrypanosomal activity against Trypanosoma cruzi Sylvio X-10 amastigotes infected in African green monkey Vero cells assessed as eradication of amastigotes after 5 days by Giemsa staining-based assay; format: functional, organism-based; details: Sylvio X-10, Vero, 120 h
How it was run: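 VERO cells in RPMI 1640 with 10% hiFCS were allowed to adhere for 24 h at 37 °C in 5% CO₂, then infected with tissue-derived trypomastigotes at 10:1. Free parasites were washed off after 24 h, and cultures were treated at five compound doses (text gives 72 h / 5 days). Cultures were methanol-fixed and Giemsa-stained, and infected cells were counted among 300. Quadruplicates were run in three independent experiments. IC50/IC90 were obtained by sigmoidal regression.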

Trypanosoma cruzi [2] = assay: Antitrypanosomal activity against Trypanosoma cruzi Tulahuen 2 epimastigotes assessed as growth inhibition after 5 days; format: functional, organism-based; details: Trypanosoma cruzi, Tulahuen 2, 120 h
How it was run: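 Epimastigotes were grown axenically at 28 °C in BHI-tryptose with 5% FBS and seeded from a 5–7 day culture at 1 × 10⁶ cells/mL. Drug from a DMSO stock was added (final DMSO ≤0.4%; the control contained 0.4% DMSO). Duplicates were run. A600 was read at day 5, and % inhibition was calculated relative to day-0 and control readings. IC50 = concentration that halves the absorbance ratio.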

Trypanosoma cruzi [3] = assay: Antitrypanosomal activity against Trypanosoma cruzi Sylvio X-10 amastigotes infected in African green monkey Vero cells assessed as eradication of amastigotes after 72 hrs by Giemsa staining-based assay; details: Sylvio X-10, Vero
Salmonella typhimurium [4] = assay: Mutagenic activity in Salmonella typhimurium TA98 at 3.1 to 250 ug/plate by Ames test; format: toxicity, organism-based; details: salmonella enterica subsp. enterica serovar typhimurium
How it was run: (§1)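 Ames plate-incorporation assay with S. typhimurium TA98 in Vogel-Bonner E minimal glucose agar. Toxicity toward the bacteria was checked first. DMSO solutions were run in triplicate at five consecutive third-dilutions, starting at the highest non-toxic dose. Positive controls were 4-nitro-o-phenylenediamine (20.0 μg/plate) and 2-aminofluorene (10.0 μg/plate); DMSO was the negative control. Revertants were counted manually. A compound was called mutagenic when revertants were at least twice the negative control at two or more consecutive doses.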

Salmonella typhimurium [5] = assay: Mutagenic activity in Salmonella typhimurium TA98 at 3.1 to 250 ug/plate by Ames test in presence of mouse liver S9 fraction; format: toxicity, organism-based; details: salmonella enterica subsp. enterica serovar typhimurium; how it was run: as §1
Salmonella typhimurium [6] = assay: Mutagenic activity in Salmonella typhimurium TA98 at 0.005 to 0.4 ug/plate by Ames test in presence of mouse liver S9 fraction; format: toxicity, organism-based; details: salmonella enterica subsp. enterica serovar typhimurium
How it was run: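 Plate-incorporation Ames test on minimal glucose agar with 500 μL Aroclor-treated mouse liver S9 added. DMSO solutions were tested at five consecutive 3-fold dilutions from the highest non-toxic dose, in triplicate, with a DMSO negative control. Revertants were counted manually; a compound was scored mutagenic when revertants were at least twice the negative control for two or more consecutive doses.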

Salmonella typhimurium [7] = assay: Mutagenic activity in Salmonella typhimurium TA98 at 0.005 to 0.4 ug/plate by Ames test; format: toxicity, organism-based; details: salmonella enterica subsp. enterica serovar typhimurium
How it was run: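 Direct plate incubation on minimal glucose agar (Vogel-Bonner E). Compound toxicity to the bacteria was checked first. DMSO solutions were tested at five consecutive 3-fold dilutions, starting from the highest non-toxic dose, in triplicate, without metabolic activation. DMSO served as negative control. Revertants were counted manually; mutagenic = revertants at least double the negative control at two or more consecutive doses.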

[8] = Selectivity index, ratio of IC50 for African green monkey Vero cells to IC50 for Trypanosoma cruzi Sylvio X-10 amastigotes; format: toxicity, cell-based; details: read-out: Ratio IC50
How it was run: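 VERO cytotoxicity: cells exposed 48 h at 37 °C, 5% CO2 to serial dilutions from a maximum of 2000 μM (DMSO stocks; DMSO <0.1% control); growth inhibition read by MTT at 570 nm. Amastigote IC50: Sylvio X-10-infected VERO cells, five doses, infected cells counted among 300 (Giemsa), quadruplicate, three experiments, sigmoidal fit. SI = IC50 VERO / IC50 amastigote.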

Salmonella typhimurium [9] = assay: Mutagenic activity in Salmonella typhimurium TA98 at 0.04 to 4 ug/plate by Ames test; format: toxicity, organism-based; details: salmonella enterica subsp. enterica serovar typhimurium; how it was run: as §1
Salmonella typhimurium [10] = assay: Mutagenic activity in Salmonella typhimurium TA98 at 0.04 to 4 ug/plate by Ames test in presence of mouse liver S9 fraction; format: toxicity, organism-based; details: salmonella enterica subsp. enterica serovar typhimurium; how it was run: as §1
[11] = Cytotoxicity against African green monkey Vero cells assessed as growth inhibition at 25 uM after 48 hrs by MTT assay relative to control; format: cell-based; details: chlorocebus sabaeus, read-out: GI
How it was run: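 VERO cells were exposed to serial dilutions in fresh medium of compounds dissolved in DMSO, for 48 h at 37 °C in 5% CO₂. A DMSO (<0.1%) negative control was included. Growth inhibition was read by MTT at 570 nm; nifurtimox was the positive control.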

[12] = Selectivity index, ratio of IC50 for human RBC to IC50 for Trypanosoma cruzi Tulahuen 2 epimastigotes
How it was run: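 Hemolysis: washed human erythrocytes (2% w/v in PBS) incubated 24 h at 37 °C with compound at final 50, 100 and 200 μM. Ten replicates per concentration. Hemoglobin release read at 405 nm against water lysis as 100%; amphotericin B 1.5 μM was the positive control. SI = IC50 red cells / parasite IC50 (Sylvio X-10 amastigotes or Tulahuen 2 epimastigotes).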

Salmonella typhimurium [13] = assay: Mutagenic activity in Salmonella typhimurium TA98 at 3 to 250 ug/plate by Ames test in presence of mouse liver S9 fraction; format: toxicity, organism-based; details: salmonella enterica subsp. enterica serovar typhimurium; how it was run: as §1
Salmonella typhimurium [14] = assay: Mutagenic activity in Salmonella typhimurium TA98 at 5 to 400 ug/plate by Ames test; format: toxicity, organism-based; details: salmonella enterica subsp. enterica serovar typhimurium; how it was run: as §1
Salmonella typhimurium [15] = assay: Mutagenic activity in Salmonella typhimurium TA98 at 0.05 to 4 ug/plate by Ames test in presence of mouse liver S9 fraction; format: toxicity, organism-based; details: salmonella enterica subsp. enterica serovar typhimurium; how it was run: as §1
Salmonella typhimurium [16] = assay: Mutagenic activity in Salmonella typhimurium TA98 at 0.05 to 4 ug/plate by Ames test; format: toxicity, organism-based; details: salmonella enterica subsp. enterica serovar typhimurium; how it was run: as §1

SMILES: C=CCn1c(C)csc1=N/N=C/c1ccc([N+](=O)[O-])s1
- IC50 (Trypanosoma cruzi [1]): 2.55 µM
- IC50 (Trypanosoma cruzi [2]): 20 µM
- Activity (Salmonella typhimurium [6]): Non-toxic
- Activity (Salmonella typhimurium [7]): Non-toxic

SMILES: C=CCN1C(=O)CS\C1=N/N=C/C=C/c1cccs1
- IC50 (Trypanosoma cruzi [2]): 20 µM
- Activity (Salmonella typhimurium [13]): Toxic
- Activity (Salmonella typhimurium [14]): Toxic

SMILES: C=CCNc1nnc(-c2ccc([N+](=O)[O-])s2)s1
- IC50 (Trypanosoma cruzi [1]): 5 µM
- selectivity ratio [8]: 50
- IC50 (Trypanosoma cruzi [2]): 12 µM
- Activity (Salmonella typhimurium [15]): Non-toxic
- Activity (Salmonella typhimurium [16]): Non-toxic
- IC90 (Trypanosoma cruzi [3]): 15.9 µM

The next compounds have a lower IC50 (Trypanosoma cruzi [2]) than those just listed; values first:

- IC50 (Trypanosoma cruzi [1]): > 25 µM
- IC50 (Trypanosoma cruzi [2]): 11 µM
- IC90 (Trypanosoma cruzi [3]): > 25 µM
SMILES: Br.C=CCn1c(-c2ccc(Cl)cc2)cs\c1=N/N=C/C=C/C=C/c1cccs1
- Activity (Salmonella typhimurium [4]): Non-toxic
- Activity (Salmonella typhimurium [5]): Non-toxic

- IC50 (Trypanosoma cruzi [2]): 4.9 µM
SMILES: O=[N+]([O-])c1ccc(/C=N/N=c2\[nH]c(-c3ccc(Cl)cc3)cs2)s1
- inhibition at 48 h, 25 µM [11]: > 50%

- IC50 (Trypanosoma cruzi [1]): 8.2 µM
- IC50 (Trypanosoma cruzi [2]): 3.3 µM
SMILES: C=CCn1c(-c2ccc([N+](=O)[O-])cc2)cs\c1=N/N=C/C=C/c1ccc([N+](=O)[O-])s1
- selectivity ratio [8]: 13
- Activity (Salmonella typhimurium [9]): Toxic
- Activity (Salmonella typhimurium [10]): Toxic

- IC50 (Trypanosoma cruzi [2]): 2.9 µM
SMILES: CC(=O)N(C1=NN(C(C)=O)C(c2ccc([N+](=O)[O-])s2)S1)c1ccccc1 (stereo not given)
- Activity (Salmonella typhimurium [6]): Non-toxic
- inhibition at 48 h, 25 µM [11]: > 50%
- Ratio IC50 [12]: 3
- Activity (Salmonella typhimurium [7]): Toxic

Reference: ChEMBL document CHEMBL3259808, “Optimization of antitrypanosomatid agents: identification of nonmutagenic drug candidates with in vivo activity” (J Med Chem, 2014)
